We go through eleven molecules from ChEMBL document CHEMBL2396513, “Falcipain-2 inhibition by suramin and suramin analogues” (Bioorg Med Chem, 2013).

Active and inactive are the calls of the source. The calls are words filed in the database; no cut-off is given here.

The nature of assay [1]: Inhibition of Plasmodium falciparum falcipain-2 peptidolytic activity using Z-Phe-Arg-AMC as substrate measured over 30 mins by spectrofluorimetric analysis. An outline of the steps:
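Recombinant falcipain-2 at 20 nM in 100 mM sodium acetate, 10 mM DTT, 10% glycerol, pH 5.5, with 50 µM Z-Phe-Arg-AMC and varying inhibitor concentrations. AMC release followed continuously (ex 355/em 460 nm) over 30 min at 23 ± 2 °C. IC50 from percent activity versus inhibitor concentration fitted to four-parameter logistic; at least three independent experiments.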

In assay [2] the test system is Plasmodium falciparum. As to the kind of experiment: Binding affinity to Plasmodium falciparum falcipain-2 at 1:1 compound to protein molar ratio by isothermal titration assay. An outline of the steps: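 Recombinant mature falcipain-2 domain (241 aa, E. coli-expressed, Ni-column purified, refolded), 5 µM in 100 mM sodium acetate pH 5.5, 5% glycerol, 10 mM DTT; suramin added stepwise from stock in same buffer. Intrinsic tryptophan fluorescence read at ex 295/em 340 nm; maximum dilution 10%, with fluorescence and protein concentration corrected. Stoichiometry taken from inflection of first-derivative titration curve.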

Assay [3] concerns Plasmodium falciparum. As to the kind of experiment: Inhibition of Plasmodium falciparum falcipain-2 hemoglobinase activity at 200 nM after 90 mins by Coomassie Blue R-250 staining-based densitometric analysis. An outline of the steps: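 Human hemoglobin 0.1 mg/ml digested by 20 nM recombinant falcipain-2 in 100 mM sodium acetate, 10 mM DTT, 10% glycerol, pH 5.5, with or without compound, 37 °C for 90 min. Quenched with denaturing SDS sample buffer, products run on 15% SDS-PAGE, Coomassie-stained, and remaining hemoglobin quantified by densitometry.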

Consider `O=C(Nc1cccc(C(=O)Nc2ccc(S(=O)(=O)O)cc2S(=O)(=O)O)c1)Nc1cccc(C(=O)Nc2ccc(S(=O)(=O)O)cc2S(=O)(=O)O)c1`, for which the midpoint of inhibition in assay [1], the IC50, lay at 98 nM.
Take `CC1=CCC(C(=O)/N=C2\CC=C(S(=O)(=O)O)c3cc(S(=O)(=O)O)cc(S(=O)(=O)O)c32)=C/C1=N/C(=O)C1=CC=C/C(=N\C(=O)/N=C2\C=CC=C(C(=O)/N=C3/CC(C(=O)/N=C4\CC=C(S(=O)(=O)O)c5cc(S(=O)(=O)O)cc(S(=O)(=O)O)c54)=CC=C3C)C2)C1`: the outcome with Plasmodium falciparum [2] was Active. Moreover, in assay [1], the IC50 (commonly the point on the concentration scale where inhibition reaches its midpoint) stood at 95 nM. Also, the inhibition result in the assay on Plasmodium falciparum [3] is “Active”.
Molecule `COc1ccc(C(=O)Nc2ccc(S(=O)(=O)O)c3cc(S(=O)(=O)O)cc(S(=O)(=O)O)c23)cc1NC(=O)c1cccc(NC(=O)Nc2cccc(C(=O)Nc3cc(C(=O)Nc4ccc(S(=O)(=O)O)c5cc(S(=O)(=O)O)cc(S(=O)(=O)O)c45)ccc3OC)c2)c1` registered an IC50 in assay [1] of 67 nM.
Take `O=C(Nc1cccc(C(=O)Nc2cccc(C(=O)Nc3ccc(S(=O)(=O)O)c4cc(S(=O)(=O)O)cc(S(=O)(=O)O)c34)c2)c1)Nc1cccc(C(=O)Nc2cccc(C(=O)Nc3ccc(S(=O)(=O)O)c4cc(S(=O)(=O)O)cc(S(=O)(=O)O)c34)c2)c1`: inhibition in assay [1] was half-maximal at 36 nM (IC50).
Still for that read-out and setting: the figure for `CC(C)c1ccc(C(=O)Nc2ccc(S(=O)(=O)O)c3cc(S(=O)(=O)O)cc(S(=O)(=O)O)c23)cc1NC(=O)c1cccc(NC(=O)Nc2cccc(C(=O)Nc3cc(C(=O)Nc4ccc(S(=O)(=O)O)c5cc(S(=O)(=O)O)cc(S(=O)(=O)O)c45)ccc3C(C)C)c2)c1` is 111 nM; for `O=C(Nc1cccc(C(=O)Nc2cc(C(=O)Nc3ccc(S(=O)(=O)O)c4cc(S(=O)(=O)O)cc(S(=O)(=O)O)c34)ccc2-c2ccccc2)c1)Nc1cccc(C(=O)Nc2cc(C(=O)Nc3ccc(S(=O)(=O)O)c4cc(S(=O)(=O)O)cc(S(=O)(=O)O)c34)ccc2-c2ccccc2)c1` it is 62 nM; for `O=C(Nc1cccc(C(=O)Nc2cc(C(=O)Nc3ccc(S(=O)(=O)O)c4cc(S(=O)(=O)O)cc(S(=O)(=O)O)c34)ccc2Cl)c1)Nc1cccc(C(=O)Nc2cc(C(=O)Nc3ccc(S(=O)(=O)O)c4cc(S(=O)(=O)O)cc(S(=O)(=O)O)c34)ccc2Cl)c1` it is 78 nM.
On the same count and under the same terms, the figure for `COCc1ccc(C(=O)Nc2ccc(S(=O)(=O)O)c3cc(S(=O)(=O)O)cc(S(=O)(=O)O)c23)cc1NC(=O)c1cccc(NC(=O)Nc2cccc(C(=O)Nc3cc(C(=O)Nc4ccc(S(=O)(=O)O)c5cc(S(=O)(=O)O)cc(S(=O)(=O)O)c45)ccc3COC)c2)c1` is 60 nM; for `CCc1ccc(C(=O)Nc2ccc(S(=O)(=O)O)c3cc(S(=O)(=O)O)cc(S(=O)(=O)O)c23)cc1NC(=O)c1cccc(NC(=O)Nc2cccc(C(=O)Nc3cc(C(=O)Nc4ccc(S(=O)(=O)O)c5cc(S(=O)(=O)O)cc(S(=O)(=O)O)c45)ccc3CC)c2)c1` it is 80 nM; for `O=C(Nc1cccc(C(=O)Nc2cc(C(=O)Nc3ccc(S(=O)(=O)O)c4cc(S(=O)(=O)O)cc(S(=O)(=O)O)c34)ccc2F)c1)Nc1cccc(C(=O)Nc2cc(C(=O)Nc3ccc(S(=O)(=O)O)c4cc(S(=O)(=O)O)cc(S(=O)(=O)O)c34)ccc2F)c1` it is 42 nM.
Still for that read-out and setting: the figure for `O=C(Nc1cccc(C(=O)Nc2ccc(S(=O)(=O)O)c3cc(S(=O)(=O)O)cc(S(=O)(=O)O)c23)c1)Nc1cccc(C(=O)Nc2ccc(S(=O)(=O)O)c3cc(S(=O)(=O)O)cc(S(=O)(=O)O)c23)c1` is 167 nM.
